Measurements reported in PMC9426400 (Hepatology Communications, 2022).
Read-outs that look alike come from different tables or passages of the source. Blank lines part the entries; values can stand above or below the molecule they belong to.

Tests used:
[1] = test system: FFD-fed dyslipidemic Sprague Dawley rats; experiment: Dyslipidemic rat model; type: in vivo; conditions: for Dose in ACCi combination with significantly reduced hepatic Apoc3 expression: relative to both vehicle and ACCi alone; for Dose inducing PPAR target genes in eWAT: epidydimal white adipose tissue
Method in brief: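 Sprague Dawley rats fed FFD plus 4.03% sugar water (2.3% fructose, 1.7% glucose) for 28 days, across three studies. PPAR or THRβ agonists started Day 7 and ACCi Day 14. Circulating TG on Day 22 (serum Study 2, plasma Studies 3–4; n = 5–10/group). Terminal liver TG was taken fed, 8 h post-dose. Liver and eWAT gene expression measured. Nonparametric statistics, p ≤ 0.05.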

[2] = test system: Huh7 cells; experiment: FAO assay in Huh7 cells; type: cell-based, human; conditions: for EC50: Homo sapiens; for FAO induction (times): 14C-OA, monotherapy; for Stimulation of FAO: at the concentrations tested
[3] = test system: LX2 human hepatic stellate cell line; experiment: LX2 collagen assay; type: cell-based; conditions: LX-2, read-out: EC50, inhibition of collagen production
[4] = test system: subjects with NASH; conditions: cited from earlier work
[5] = test system: FFD-fed C57BL/6 mice; experiment: FFD mouse model of early NASH; type: in vivo
[6] = target: T1, rat PPARδ (Rattus norvegicus, UniProt Q62879); experiment: PPAR luciferase reporter assay, rat PPARδ; type: cell-based
T1 sequence (Q62879 1-440): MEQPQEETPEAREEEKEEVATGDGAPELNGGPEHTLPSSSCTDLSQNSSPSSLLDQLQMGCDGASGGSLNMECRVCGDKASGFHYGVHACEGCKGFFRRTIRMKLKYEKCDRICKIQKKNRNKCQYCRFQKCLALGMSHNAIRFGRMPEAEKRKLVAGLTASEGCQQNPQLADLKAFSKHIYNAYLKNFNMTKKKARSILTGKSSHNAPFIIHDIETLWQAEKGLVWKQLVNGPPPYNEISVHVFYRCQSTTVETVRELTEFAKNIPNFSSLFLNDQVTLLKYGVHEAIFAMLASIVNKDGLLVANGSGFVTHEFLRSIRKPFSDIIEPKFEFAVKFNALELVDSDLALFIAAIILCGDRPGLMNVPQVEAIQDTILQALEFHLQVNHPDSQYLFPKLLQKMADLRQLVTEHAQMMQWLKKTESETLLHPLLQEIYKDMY

[7] = test system: FAO; experiment: FAO assay validation with CPT1 inhibitor etomoxir; type: cell-based; conditions: read-out: EC50, block of FAO
[8] = Study 2, combination with ACCi 30 mg/kg, 15 mg/kg Feno, 30 mg/kg Ela
[9] = Huh-7, read-out: FAO EC50, Huh7 cells, 14C-OA, monotherapy

SMILES: CSc1ccc(C(=O)/C=C/c2cc(C)c(OC(C)(C)C(=O)O)c(C)c2)cc1 [Ela, elafibranor]
Liver TG reduction compared with vehicle [1, 8]: 76%
Dose in ACCi combination with significantly reduced hepatic Apoc3 expression [1]: ≥ 3 mg/kg
EC50 [2, 9]: 10300 nM
FAO induction (times) ([2]; Huh7 cells): 1.4 times
EC50 [3]: ~2000 nM

SMILES: CC(C)OC(=O)C(C)(C)Oc1ccc(C(=O)c2ccc(Cl)cc2)cc1 [Feno, fenofibrate]
Liver TG reduction compared with vehicle [1, 8]: 58%
Dose in ACCi combination with significantly reduced hepatic Apoc3 expression [1]: ≥ 5 mg/kg
Liver total cholesterol content reduction ([5]; Feno^high (150 mg/kg) monotherapy): 57%
Liver total cholesterol content reduction ([5]; Feno^low (50 mg/kg) monotherapy): 49%

SMILES: CC(C)(Oc1ccc(C(=O)c2ccc(Cl)cc2)cc1)C(=O)O [Fenofibric acid]
Activity in the FAO assay ([2]; Huh7 cells, up to a concentration of 100 μM): not active

SMILES: CCO[C@H](COc1ccc(C(F)(F)F)cc1)CSc1ccc(OCC(=O)O)c(C)c1 [Sela, seladelpar]
Dose inducing PPAR target genes in eWAT ([1]; dyslipidemic rats): 15 mg/kg
Dose in ACCi combination with significantly reduced hepatic Apoc3 expression [1]: 15 mg/kg
NASH resolution (share of subjects) ([4]; over 52 weeks, vs. 8% placebo): 26%
Stimulation of FAO ([2]; Huh7 cells): did not stimulate FAO

SMILES: CCc1ccc(CCOc2ccc(CC3SC(=O)NC3=O)cc2)nc1 (centres unmarked) [pioglitazone]
NASH resolution (share of subjects) ([4]; vs. 21% placebo): 47%

Continued, in another order:

EC50 ([2]; Huh-7, read-out: FAO EC50, Huh7 cells, 14C-OA tracer): 32.7 nM
EC50 ([2]; Huh-7, read-out: FAO EC50, Huh7 cells, 14C-PA tracer): 16.6 nM
SMILES: COc1ccccc1[C@H](Cn1c(=O)n(C(C)(C)C(=O)O)c(=O)c2c(C)c(-c3ncco3)sc21)OC1CCOCC1 [FIR, Firsocostat]
Reduction in relative liver TG ([4]; subjects with NASH): 30%

Activation of rat PPARδ [6]: did not activate rat PPARδ
SMILES: O=C(O)CCCc1cc2cc(Cl)ccc2n1S(=O)(=O)c1ccc2ncsc2c1 [Lani, lanifibranor]
NASH resolution (share of subjects) ([4]; over 24 weeks, vs. 19% placebo): 45%
Fibrosis regression (share of subjects) ([4]; over 24 weeks, vs. 24% placebo): 42%
Stimulation of FAO ([2]; Huh7 cells): did not stimulate FAO

EC50 [2, 9]: 46000 nM
SMILES: CC(C)c1cc(Oc2c(Cl)cc(-n3nc(C#N)c(=O)[nH]c3=O)cc2Cl)n[nH]c1=O [Res, Resmetirom]
Liver TG reduction compared with vehicle ([1]; Study 4, 1 mg/kg Res in combination with ACCi 30 mg/kg): 83%
Liver TG reduction compared with vehicle ([1]; Study 4, 3 mg/kg Res in combination with ACCi 30 mg/kg): 88%
Liver TG in combination with ACCi relative to ACCi alone ([1]; dyslipidemic rats, combined with ACCi 30 mg/kg): lowered liver TG relative to ACCi alone
Circulating TG reduction vs. vehicle ([1]; dyslipidemic rats, monotherapy, 3 mg/kg, after 1 week): 50%
Dose in ACCi combination with significantly reduced hepatic Apoc3 expression [1]: 3 mg/kg
NASH resolution (share of subjects) ([4]; vs. 6.5% placebo): 27.4%
FAO induction (times) ([2]; Huh7 cells): 1.6 times

EC50 [2, 9]: 51500 nM
SMILES: CCO[C@@H](Cc1ccc(OCCn2c(C)ccc2-c2ccc(SC)cc2)cc1)C(=O)O [Saro, saroglitazar]
Dose inducing PPAR target genes in eWAT ([1]; dyslipidemic rats): 3 mg/kg
Dose in ACCi combination with significantly reduced hepatic Apoc3 expression [1]: ≥ 0.3 mg/kg
FAO induction (times) ([2]; Huh7 cells): 3.6 times

EC50 [7]: 136 nM
SMILES: CCOC(=O)[C@@]1(CCCCCCOc2ccc(Cl)cc2)CO1 [etomoxir]
